{"source": "ChEMBL document CHEMBL3763021", "about": "(Eur J Med Chem, 2016)", "key": {"[1]": {"test_system": "LS174T", "experiment": "Antitumor activity against human LS174T cells xenografted in BALB/C mouse assessed as tumor volume inhibition at 18.75 mg/kg, bid administered for 10 days measured twice per week", "assay_type": "functional", "conditions": "240 h, read-out: TGI", "how_it_was_run": "(§1)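 Male BALB/c nude mice, 18–20 g, kept under SPF conditions. LS-174T cells at 2.5×10^7 cells/mL were injected s.c. into the right flank, and tumors were grown to about 100 mm3. Mice were randomized, n=6 treated and n=9 vehicle. Oral dosing ran qd or bid for 10 days; vehicle controls got the same volume of solvent. Tumor volume = length×width²/2, measured twice weekly. IR = (control − treated)/control for tumor weight or volume at day 10.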"}, "[2]": {"experiment": "Clearance in Sprague-Dawley rat at 5 mg/kg, po by LC/MS/MS analysis", "assay_type": "ADME, organism-based", "conditions": "in vivo", "how_it_was_run": "(§2)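 Male SD rats, 180–240 g, 3 per compound; single dose of 1 mg/kg iv or 5 mg/kg po, dosing volume 5 mL/kg. Blood was sampled from 2 min to 24 h and centrifuged at 4 °C. Plasma underwent protein precipitation, then LC/MS/MS in SRM mode with an internal standard. Parameters were derived by noncompartmental analysis.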"}, "[3]": {"test_system": "Mus musculus", "experiment": "Toxicity in BALB/C mouse xenografted with human LS174T cells assessed as mortality at 18.75 to 75 mg/kg, bid administered for 10 days", "assay_type": "organism-based", "conditions": "in vivo, 240 h", "how_it_was_run": "(§3)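 Male BALB/C nude mice (18–20 g) kept under SPF conditions. LS-174T cells at 2.5×10^7 cells/mL injected subcutaneously into the right flank. Once tumors reached about 100 mm3, mice were randomized to groups of 6 (vehicle group n = 9) and dosed orally once or twice daily for 10 days. Controls received solvent. Body weight and tumor volume were measured twice weekly and deaths recorded.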"}, "[4]": {"experiment": "Half life in Sprague-Dawley rat at 5 mg/kg, po by LC/MS/MS analysis", "assay_type": "ADME, organism-based", "conditions": "in vivo", "how_it_was_run": "as §2"}, "[5]": {"test_system": "Mus musculus", "experiment": "Toxicity in BALB/C mouse xenografted with human LS174T cells assessed as loss of body weight at 18.75 to 75 mg/kg, bid administered for 10 days measured twice per week", "assay_type": "organism-based", "conditions": "in vivo, 240 h", "how_it_was_run": "as §3"}, "[6]": {"experiment": "Mean resident time (0 to t) in Sprague-Dawley rat at 5 mg/kg, po by LC/MS/MS analysis", "assay_type": "ADME, organism-based", "conditions": "in vivo", "how_it_was_run": "as §2"}, "[7]": {"test_system": "BXPC-3", "experiment": "Potency index, ratio of GDC-0449 IC50 to compound IC50 for human BxPC3 cells", "assay_type": "functional"}, "[8]": {"experiment": "Antiproliferative activity against human PC3 cells after 72 hrs by CellTiter-Glo luminescent cell viability assay", "assay_type": "functional, cell-based", "conditions": "PC-3, 72 h", "how_it_was_run": "(§4)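 Cells were grown in DMEM with 10% FBS, seeded at a density suited to each line, and left 24 h at 37 °C. Compounds were prepared in DMSO, diluted in medium over a concentration series starting at 100 µM, and applied for 72 h. CellTiter-Glo reagent was added for 30 min at room temperature before reading luminescence. IC50 came from four-parameter curve fitting.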"}, "[9]": {"experiment": "Oral bioavailability in Sprague-Dawley rat at 5 mg/kg", "assay_type": "ADME, organism-based", "conditions": "in vivo", "how_it_was_run": "as §2"}, "[10]": {"test_system": "LS174T", "experiment": "Antitumor activity against human LS174T cells xenografted in BALB/C mouse assessed as tumor weight inhibition at 37.5 mg/kg, bid administered for 10 days measured twice per week", "assay_type": "functional", "conditions": "240 h, read-out: TGI", "how_it_was_run": "as §1"}, "[11]": {"experiment": "AUC (0 to t) in Sprague-Dawley rat at 5 mg/kg, po by LC/MS/MS analysis", "assay_type": "ADME, organism-based", "conditions": "in vivo", "how_it_was_run": "as §2"}, "[12]": {"test_system": "PC-3", "experiment": "Potency index, ratio of GDC-0449 IC50 to compound IC50 for human PC3 cells", "assay_type": "functional"}, "[13]": {"experiment": "Cmax in Sprague-Dawley rat at 1 mg/kg, iv by LC/MS/MS analysis", "assay_type": "ADME, organism-based", "set-up": "dose 1 mg/kg, route intravenous", "conditions": "in vivo", "how_it_was_run": "as §2"}, "[14]": {"experiment": "Cmax in Sprague-Dawley rat at 5 mg/kg, po by LC/MS/MS analysis", "assay_type": "ADME, organism-based", "set-up": "dose 5 mg/kg, route oral", "conditions": "in vivo", "how_it_was_run": "as §2"}, "[15]": {"experiment": "Mean resident time (0 to t) in Sprague-Dawley rat at 1 mg/kg, iv by LC/MS/MS analysis", "assay_type": "ADME, organism-based", "conditions": "in vivo", "how_it_was_run": "as §2"}, "[16]": {"test_system": "LS174T", "experiment": "Antitumor activity against human LS174T cells xenografted in BALB/C mouse assessed as tumor volume inhibition at 75 mg/kg, bid administered for 10 days measured twice per week", "conditions": "240 h, read-out: TGI"}, "[17]": {"test_system": "LS174T", "experiment": "Antitumor activity against human LS174T cells xenografted in BALB/C mouse assessed as tumor volume inhibition at 37.5 mg/kg, bid administered for 10 days measured twice per week", "assay_type": "functional", "conditions": "240 h, read-out: TGI", "how_it_was_run": "as §1"}, "[18]": {"experiment": "AUC (0 to t) in Sprague-Dawley rat at 1 mg/kg, iv by LC/MS/MS analysis", "assay_type": "ADME, organism-based", "conditions": "in vivo", "how_it_was_run": "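Male SD rats, 3 per compound, 180–240 g, single iv dose at 1 mg/kg, dosing volume 5 mL/kg. Blood sampled at 2, 5, 15, 30 min and 1, 2, 4, 6, 8, 10, 24 h, then centrifuged at 4 °C. Plasma protein-precipitated and analysed by LC/MS/MS in SRM mode with internal standard. AUC(0-t) obtained by noncompartmental analysis.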"}, "[19]": {"test_system": "LS174T", "experiment": "Antitumor activity against human LS174T cells xenografted in BALB/C mouse assessed as tumor weight inhibition at 18.75 mg/kg, bid administered for 10 days measured twice per week", "assay_type": "functional", "conditions": "240 h, read-out: TGI", "how_it_was_run": "as §1"}, "[20]": {"experiment": "Antiproliferative activity against human BxPC3 cells after 72 hrs by CellTiter-Glo luminescent cell viability assay", "assay_type": "functional, cell-based", "conditions": "BXPC-3, 72 h", "how_it_was_run": "as §4"}, "[21]": {"experiment": "Half life in Sprague-Dawley rat at 1 mg/kg, iv by LC/MS/MS analysis", "assay_type": "ADME, organism-based", "conditions": "in vivo", "how_it_was_run": "as §2"}, "[22]": {"experiment": "Clearance in Sprague-Dawley rat at 1 mg/kg, iv by LC/MS/MS analysis", "assay_type": "ADME, organism-based", "conditions": "in vivo", "how_it_was_run": "as §2"}, "[23]": {"test_system": "LS174T", "experiment": "Antitumor activity against human LS174T cells xenografted in BALB/C mouse assessed as tumor weight inhibition at 75 mg/kg, bid administered for 10 days measured twice per week", "assay_type": "functional", "conditions": "240 h, read-out: TGI", "how_it_was_run": "as §1"}, "[24]": {"experiment": "Apparent volume of distribution in Sprague-Dawley rat at 1 mg/kg, iv by LC/MS/MS analysis", "conditions": "in vivo"}, "[25]": {"test_system": "LS174T", "experiment": "Potency index, ratio of GDC-0449 IC50 to compound IC50 for human LS174T cells", "assay_type": "functional"}, "[26]": {"test_system": "Rattus norvegicus", "experiment": "Apparent volume of distribution in Sprague-Dawley rat at 5 mg/kg, po by LC/MS/MS analysis", "conditions": "in vivo"}, "[27]": {"experiment": "Inhibition of Sonic-induced hedgehog signalling in mouse NIH3T3 cells after 48 hrs by Gli-luciferase reporter assay", "assay_type": "cell-based", "conditions": "NIH3T3, 48 h", "how_it_was_run": "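NIH3T3 cells stably carrying a Gli-luciferase reporter were kept in DMEM with 10% FBS and 1 µg/mL puromycin, then seeded at 2×10^4 cells/well overnight at 37 °C. Compounds at 0.05–300 nM (8 concentrations) were added in medium with 0.5% FBS and 0.7 µg/mL Sonic Hh agonist, n=4 wells, for 48 h. Readout was the Firefly/Renilla luciferase ratio in lysates.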"}, "[28]": {"test_system": "LS174T", "experiment": "Antiproliferative activity against human LS174T cells after 72 hrs by CellTiter-Glo luminescent cell viability assay", "assay_type": "functional, cell-based", "how_it_was_run": "as §4"}}}
{"smiles": "Cc1ccc(CN2CCOCC2)cc1NC(=O)c1ccc(Nc2ncc(F)c(-c3ccc(OC(F)(F)F)cc3)n2)cc1", "values": [{"measurement": "inhibition in vivo at 18.75 mg/kg", "setting": "[1]", "value": 34, "unit": "%"}, {"measurement": "CL/F", "setting": "[2]", "value": 15.5, "unit": "mL/min/kg"}, {"measurement": "Activity", "setting": "[3]", "value": "Non-toxic"}, {"measurement": "half-life", "setting": "[4]", "value": 9.08, "unit": "h"}, {"measurement": "Activity", "setting": "[5]", "value": "Non-toxic"}, {"measurement": "MRT last", "setting": "[6]", "value": 7.42, "unit": "h"}, {"measurement": "Ratio IC50", "setting": "[7]", "value": 3}, {"measurement": "IC50", "setting": "[8]", "value": 11.6, "unit": "µM"}, {"measurement": "bioavailability", "setting": "[9]", "value": 37.2, "unit": "%"}, {"measurement": "inhibition in vivo at 37.5 mg/kg", "setting": "[10]", "value": 17.3, "unit": "%"}, {"measurement": "AUC(0-t)", "setting": "[11]", "value": 4720, "unit": "ng·h/mL"}, {"measurement": "Ratio IC50", "setting": "[12]", "value": 5.8}, {"measurement": "Cmax", "setting": "[13]", "value": 1010, "unit": "ng/mL"}, {"measurement": "Cmax", "setting": "[14]", "value": 494, "unit": "ng/mL"}, {"measurement": "MRT last", "setting": "[15]", "value": 4.85, "unit": "h"}, {"measurement": "inhibition in vivo at 75 mg/kg", "setting": "[16]", "value": 33.1, "unit": "%"}, {"measurement": "inhibition in vivo at 37.5 mg/kg", "setting": "[17]", "value": 34.9, "unit": "%"}, {"measurement": "AUC(0-t)", "setting": "[18]", "value": 2030, "unit": "ng·h/mL"}, {"measurement": "inhibition in vivo at 18.75 mg/kg", "setting": "[19]", "value": 18.4, "unit": "%"}, {"measurement": "IC50", "setting": "[20]", "value": 14.5, "unit": "µM"}, {"measurement": "half-life", "setting": "[21]", "value": 6.98, "unit": "h"}, {"measurement": "clearance", "setting": "[22]", "value": 7.75, "unit": "mL/min/kg"}, {"measurement": "inhibition in vivo at 75 mg/kg", "setting": "[23]", "value": 14.4, "unit": "%"}, {"measurement": "Vd", "setting": "[24]", "value": 4.67, "unit": "L/kg"}, {"measurement": "Ratio IC50", "setting": "[25]", "value": 5}, {"measurement": "Vd(app)", "setting": "[26]", "value": 12.03324, "unit": "L/kg"}, {"measurement": "IC50", "setting": "[27]", "value": 0.00103, "unit": "µM"}, {"measurement": "IC50", "setting": "[28]", "value": 9.1, "unit": "µM"}]}
